The text below walks through data of ChEMBL document CHEMBL4033667, “Design, synthesis, and identification of a novel napthalamide-isoselenocyanate compound NISC-6 as a dual Topoisomerase-IIα and Akt pathway inhibitor, and evaluation of its anti-melanoma activity” (Eur J Med Chem, 2017).

The structures appear in SMILES notation. pIC50: −log10 of the molar value. The source made the active and inactive calls. No cut-off for these calls is given here.

Series [1] has as its system CHL-1. The series can be described thus: Antiproliferative activity against human CHL-1 cells harboring wild type BRAF after 72 hrs by MTT assay. The series is classed as functional, cell-based. The note with it: CHL-1, 72 h. Put shortly:
(§1)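 MTT viability in melanoma lines grown in DMEM with 10% FBS and pen/strep at 37 °C, 5% CO2. 3000 cells/well, settled overnight, then exposed to compound (0 to 50 µM) in triplicate for 24, 48 or 72 h. MTT (5.0 mg/mL solution) added 3 h before termination. IC50 from non-linear regression (variable slope), mean ± SD.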

The subject of series [2] is UACC-903. The series can be described thus: Antiproliferative activity against human UACC-903 cells harboring BRAF V600E mutant after 72 hrs by MTT assay. The series is classed as functional, cell-based. The settings on record: UACC-903, 72 h. Put shortly:
as §1

Series [3] in a line: Antiproliferative activity against human 1205 Lu cells harboring BRAF V600E mutant after 48 hrs by MTT assay. The series is classed as functional, cell-based. Put shortly:
as §1

Series [4] in a line: Antiproliferative activity against human 1205 Lu cells harboring BRAF V600E mutant after 72 hrs by MTT assay. The series is classed as functional, cell-based. The method in brief:
as §1
Background: Tetrazolium dyes change colour on reduction, which living cells bring about.

Series [5] deals with CHL-1. The series can be described thus: Antiproliferative activity against human CHL-1 cells harboring wild type BRAF after 24 hrs by MTT assay. The series is classed as functional, cell-based. The note with it: CHL-1, 24 h. The method in brief:
as §1

Series [6] can be described thus: Antiproliferative activity against human 1205 Lu cells harboring BRAF V600E mutant after 24 hrs by MTT assay. The series is classed as functional, cell-based. The method in brief: as §1
In series [7] the test system is CHL-1. The series can be described thus: Antiproliferative activity against human CHL-1 cells harboring wild type BRAF after 48 hrs by MTT assay. The note with it: CHL-1, 48 h. The series is classed as functional, cell-based. The method in brief: as §1
The nature of series [8]: Antiproliferative activity against human A375M cells harboring BRAF V600E mutant after 24 hrs by MTT assay. The series is classed as functional, cell-based. Put shortly:
as §1

In series [9] the test system is UACC-903. The series can be described thus: Antiproliferative activity against human UACC-903 cells harboring BRAF V600E mutant after 48 hrs by MTT assay. The note with it: UACC-903, 48 h. The series is classed as functional, cell-based. Put shortly: as §1
In series [10] the test system is UACC-903. The series can be described thus: Antiproliferative activity against human UACC-903 cells harboring BRAF V600E mutant after 24 hrs by MTT assay. The series is classed as functional, cell-based. The note with it: UACC-903, 24 h. Put shortly: as §1
The nature of series [11]: Antiproliferative activity against human A375M cells harboring BRAF V600E mutant after 48 hrs by MTT assay. The series is classed as functional, cell-based. The method in brief:
as §1

A short description of series [12]: Antiproliferative activity against human A375M cells harboring BRAF V600E mutant after 72 hrs by MTT assay. The series is classed as functional, cell-based. Put shortly:
as §1

Series [13] concerns the target DNA topoisomerase 2-alpha (Homo sapiens) (UniProt P11388). The series can be described thus: Inhibition of human DNA topoisomerase 2alpha assessed as decrease in relaxation of supercoiled pBR322 DNA at 0.5 to 5 uM after 1 hr by ethidium bromide staining-based agarose gel electrophoresis. The method in brief: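 Kit-based relaxation assay: supercoiled plasmid DNA with 4 units of human Topo-IIα in assay buffer plus test agent or DMSO at 37 °C (1 h in legend, 30 min in methods). Stopped with 10% SDS, then proteinase K 15 min at 37 °C. Run on 1% agarose 1-2 h, ethidium bromide 2 h, destain 15 min in TAE, UV imaging.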

Series [14] relates to NHDF. The series can be described thus: Cytotoxicity against human NHDF cells assessed as reduction in cell viability at 2.5 uM after 48 hrs by MTT assay. The series is classed as cell-based. The method in brief: (§2)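 nHDF normal fibroblasts grown in serum-free fibroblast basal medium with growth kit and pen/strep/amphotericin B. Treated 48 h at set concentrations, with viability read by MTT assay.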

Series [15] relates to NHDF. The series can be described thus: Cytotoxicity against human NHDF cells assessed as reduction in cell viability at 5 uM after 48 hrs by MTT assay. The series is classed as cell-based. Put shortly: as §2

Chain of DNA topoisomerase 2-alpha (Homo sapiens) (P11388 whole entry): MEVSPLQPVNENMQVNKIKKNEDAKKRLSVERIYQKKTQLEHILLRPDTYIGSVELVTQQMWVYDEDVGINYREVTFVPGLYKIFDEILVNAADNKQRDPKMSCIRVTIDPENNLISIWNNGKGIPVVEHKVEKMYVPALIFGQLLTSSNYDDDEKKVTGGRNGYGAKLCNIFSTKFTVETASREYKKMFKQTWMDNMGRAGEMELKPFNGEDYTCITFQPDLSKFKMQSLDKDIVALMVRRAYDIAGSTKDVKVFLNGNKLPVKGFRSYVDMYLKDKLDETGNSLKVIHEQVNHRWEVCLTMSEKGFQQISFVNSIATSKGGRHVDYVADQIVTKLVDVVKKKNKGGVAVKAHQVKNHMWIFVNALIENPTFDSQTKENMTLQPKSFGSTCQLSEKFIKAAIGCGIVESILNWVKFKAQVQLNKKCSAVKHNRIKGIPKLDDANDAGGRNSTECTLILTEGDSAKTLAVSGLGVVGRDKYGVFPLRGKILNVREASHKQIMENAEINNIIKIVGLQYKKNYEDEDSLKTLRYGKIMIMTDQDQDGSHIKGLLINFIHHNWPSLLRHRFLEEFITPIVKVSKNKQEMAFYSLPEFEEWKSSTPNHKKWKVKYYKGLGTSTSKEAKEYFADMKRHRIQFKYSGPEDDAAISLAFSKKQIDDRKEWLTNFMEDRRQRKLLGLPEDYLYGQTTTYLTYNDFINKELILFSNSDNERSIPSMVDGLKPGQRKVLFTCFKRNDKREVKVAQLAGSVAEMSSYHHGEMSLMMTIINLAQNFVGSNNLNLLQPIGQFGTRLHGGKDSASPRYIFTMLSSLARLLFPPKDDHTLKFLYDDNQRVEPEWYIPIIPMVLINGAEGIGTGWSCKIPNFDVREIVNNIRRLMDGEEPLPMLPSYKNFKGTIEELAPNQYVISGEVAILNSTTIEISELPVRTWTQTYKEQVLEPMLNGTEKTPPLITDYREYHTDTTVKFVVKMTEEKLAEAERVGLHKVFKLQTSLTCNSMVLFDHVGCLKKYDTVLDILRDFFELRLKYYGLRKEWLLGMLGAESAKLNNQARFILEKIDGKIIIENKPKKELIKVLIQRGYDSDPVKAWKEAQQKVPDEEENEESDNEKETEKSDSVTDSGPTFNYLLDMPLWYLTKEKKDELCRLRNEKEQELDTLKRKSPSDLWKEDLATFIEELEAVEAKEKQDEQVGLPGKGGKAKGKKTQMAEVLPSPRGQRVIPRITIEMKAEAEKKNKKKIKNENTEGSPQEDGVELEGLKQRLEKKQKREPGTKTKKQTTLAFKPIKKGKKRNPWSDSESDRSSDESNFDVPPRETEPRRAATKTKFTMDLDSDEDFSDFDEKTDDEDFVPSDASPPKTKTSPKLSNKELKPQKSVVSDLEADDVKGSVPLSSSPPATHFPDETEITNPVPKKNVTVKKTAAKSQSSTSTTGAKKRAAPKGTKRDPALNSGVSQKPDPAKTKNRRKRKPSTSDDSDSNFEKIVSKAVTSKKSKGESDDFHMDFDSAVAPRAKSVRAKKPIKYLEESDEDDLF

As to `O=C1c2cccc3cccc(c23)C(=O)N1CCN=C=[Se]`, the pIC50 is 5.12 in series [1]; 5.23 in series [2]; 4.97 in series [3]; 5.03 in series [4]; 5.20 in [5]; 4.96 in series [6]. Also, the pIC50 in series [7] was 5.17; in [8] it was 5.01; in series [9] it was 5.26; in [10], 5.20; in [11] it was 5.11; in [12], 5.10.

In the case of `N=C(N)[Se]CCN1C(=O)c2cccc3cc([N+](=O)[O-])cc(c23)C1=O`, the pIC50 in series [1] is 4.87; in series [2], 4.85; in series [3] it was less than 4.30; in [4] it was 4.40; in series [5] it was less than 4.30; in series [6], less than 4.30. Also, the pIC50 in [7] was 5.07; in series [8], less than 4.30; in series [9] it was 4.74; in series [10] it was less than 4.30; in [11] it was less than 4.30; in series [12], 4.59.

For `O=C1c2cccc3cccc(c23)C(=O)N1CCCCN=C=[Se]`, the pIC50 in [1] was 5.05; in series [2], 4.92; in [3] it was 4.80; in series [4], 4.81; in series [5] it was 5.01; in series [6] it was 4.88. Also, the pIC50 was 5.10 in series [7]; 4.71 in [8]; 5.04 in series [9]; 4.88 in series [10]; 4.68 in series [11]; 4.55 in series [12].

Regarding `COc1cc([C@@H]2c3cc4c(cc3[C@@H](O[C@@H]3O[C@@H]5CO[C@@H](C)O[C@H]5[C@H](O)[C@H]3O)[C@H]3COC(=O)[C@H]23)OCO4)cc(OC)c1O`, in series [13], the inhibition result was “Active”.

In the case of `O=C1c2cccc3cc([N+](=O)[O-])cc(c23)C(=O)N1CCN=C=[Se]`, the pIC50 was 4.96 in series [1]; 4.80 in [2]; 4.70 in series [3]; 4.69 in series [4]; 4.82 in [5]; 4.67 in [6]. The pIC50 in [7] is 4.90; in series [8], 4.61; in series [9], 4.84; in [10], 4.67; in series [11], 4.68; in [12] it was 4.62.

In the case of `N=C(N)[Se]CCN1C(=O)c2cccc3cccc(c23)C1=O`, the pIC50 in series [1] was 5.29; in [2], 4.92; in series [3], 4.94; in [4] it was 5.09; in series [5] it was 4.75; in series [6], 4.33. For the same compound, the pIC50 was 5.28 in [7]; less than 4.30 in [8]; 4.89 in series [9]; 4.33 in series [10]; 4.75 in series [11]; 4.54 in series [12].

For the compound `CN(C)CCN1C(=O)c2cccc3cc([N+](=O)[O-])cc(c23)C1=O` [MITONAFIDE], the pIC50 in [1] was 6.30; in series [2], 6.30; in [3], 6.05; in series [4] it was 6.22; in series [5] it was 5.55; in series [6], 4.95. The pIC50 was 6.05 in [7]; 5.42 in series [8]; 6.10 in [9]; 4.94 in [10]; 5.82 in series [11]; 5.89 in series [12]. Moreover, the Activity in [14] and in [15] was less than 20% in each case. In addition, in [13], the inhibition result was “Active”.

With `CCCS(=O)(=O)Nc1ccc(F)c(C(=O)c2c[nH]c3ncc(-c4ccc(Cl)cc4)cc23)c1F` [VEMURAFENIB], the pIC50 is 4.90 in series [1]; 5.57 in [2]; 5.12 in [3]; 5.70 in [4]; less than 4.30 in series [5]; less than 4.30 in series [6]. Also, the pIC50 is 4.70 in [7]; less than 4.30 in series [8]; 4.91 in series [9]; less than 4.30 in [10]; 5.69 in [11]; 6.30 in series [12].

For orientation: pIC50 means the IC50 on a negative log10 scale, so that one unit is a factor of ten. Read a high pIC50 as a low IC50.
